IC50, EC50 and pD2 data for eight compounds are collected here from ChEMBL document CHEMBL1129972 (J Med Chem, 1997).

The target in experiment [1] is T1, Angiotensin II receptor (AT-1) type-1 (Rattus norvegicus, UniProt P29089+P25095).
T1 sequence (P29089 whole entry): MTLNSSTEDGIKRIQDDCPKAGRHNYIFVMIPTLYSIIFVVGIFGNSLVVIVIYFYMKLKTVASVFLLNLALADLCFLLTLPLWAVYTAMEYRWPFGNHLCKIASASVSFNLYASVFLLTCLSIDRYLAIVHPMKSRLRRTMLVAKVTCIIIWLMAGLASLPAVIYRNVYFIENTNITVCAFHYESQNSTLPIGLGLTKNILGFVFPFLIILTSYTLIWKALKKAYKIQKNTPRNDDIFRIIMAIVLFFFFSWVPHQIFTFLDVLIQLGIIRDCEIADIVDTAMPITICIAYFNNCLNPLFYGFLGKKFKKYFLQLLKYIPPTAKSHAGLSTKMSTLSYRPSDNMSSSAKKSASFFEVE
T1 sequence (P25095 whole entry): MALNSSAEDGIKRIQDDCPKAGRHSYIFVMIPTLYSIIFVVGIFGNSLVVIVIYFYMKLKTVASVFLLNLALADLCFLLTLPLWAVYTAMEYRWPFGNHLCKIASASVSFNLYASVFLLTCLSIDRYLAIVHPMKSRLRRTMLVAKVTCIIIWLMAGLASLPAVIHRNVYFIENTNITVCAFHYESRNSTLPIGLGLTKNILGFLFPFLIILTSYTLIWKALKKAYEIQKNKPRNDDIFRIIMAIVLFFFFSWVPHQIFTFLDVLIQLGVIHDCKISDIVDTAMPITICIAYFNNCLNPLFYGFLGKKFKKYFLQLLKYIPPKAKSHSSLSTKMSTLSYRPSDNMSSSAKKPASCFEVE
In words: Inhibitory concentration against [125 I]Ang II binding to rat pituitary membranes Angiotensin II receptor type 1 without 0.2% bovine serum albumin.

The species entered for experiment [2] is Oryctolagus cuniculus. As to the kind of experiment: Concentration which produces 50% of maximal contractile response at rabbit aorta strips. The class given is functional. An outline of the steps:
(§1)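 Thoracic aortic rings (2 mm) from male New Zealand white rabbits (2.5–3.5 kg, pentobarbitone-anesthetized) in Krebs' bicarbonate buffer, 38.5 °C, pH 7.4, 95% O2/5% CO2; isometric tension, 2 g resting, ~90 min equilibration with one 300 nM Ang II challenge. Control cumulative Ang II curve (3×10^-10–10^-7 M), then cumulative test-compound curve 3×10^-10–10^-5 M; response as % of control Ang II maximum.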

The target of experiment [3] is T1, Angiotensin II receptor (AT-1) type-1. As to the kind of experiment: Inhibitory concentration against specific binding of [125 I]Ang II to rat pituitary membranes (Angiotensin II receptor, type 1) in presence of 0.2% bovine serum albumin. The class given is cell membranes, Membrane.
For experiment [4], the species on record is Oryctolagus cuniculus. As to the kind of experiment: Contractile activity in isolated rabbit aortic rings. The class given is functional, Aorta. An outline of the steps: as §1

The structures appear in SMILES notation. Bridge positions count the residues as written; N and C are the ends. Square brackets hold non-standard residues; d marks the D form. Peptide text beside a SMILES is read from it. Pen = CC(C)(S)[C@H](N)C(=O)O; hCys = N[C@@H](CCS)C(=O)O Where only a bound is given, the exact number is not on record here.

As usually defined, the IC50 is the midpoint of a concentration-inhibition curve. The compound `CC[C@H](C)[C@@H](C(=O)N[C@@H](Cc1cnc[nH]1)C(=O)N1CCC[C@H]1C(=O)N[C@@H](Cc1ccccc1)C(=O)O)N1Cc2cc(NC(=O)[C@H](CCCN=C(N)N)NC(=O)[C@@H](N)CC(=O)O)ccc2[C@@H](Cc2ccc(O)cc2)C1=O` came in with a half-maximal inhibitory concentration (IC50) in experiment [1] above 100000 nM.

As to `CC[C@H](C)[C@@H](C(=O)N[C@@H](Cc1c[nH]cn1)C(=O)N1CCC[C@H]1C(=O)N[C@@H](Cc1ccccc1)C(=O)O)N1CCC(CNC(=O)[C@H](CCCN=C(N)N)NC(=O)[C@@H](N)CC(=O)O)=C[C@H](Cc2ccc(O)cc2)C1=O`, the half-inhibitory concentration (IC50) in experiment [1] is 2 nM.

With `CC[C@H](C)[C@@H](C(=O)N[C@@H](Cc1c[nH]cn1)C(=O)N1CCC[C@H]1C(=O)N[C@@H](Cc1ccccc1)C(=O)O)N1Cc2cc(NC(=O)[C@H](CCCN=C(N)N)NC(=O)[C@@H](N)CC(=O)O)ccc2[C@H](Cc2ccc(O)cc2)C1=O`, in experiment [1], the IC50 is above 100000 nM.

Usually EC50 stands for the concentration needed to bring the measured effect to its halfway point. Higher therefore signals a less potent agent. Regarding `CC[C@H](C)[C@@H](C(=O)N[C@@H](Cc1c[nH]cn1)C(=O)N1CCC[C@H]1C(=O)N[C@@H](Cc1ccccc1)C(=O)O)N1CCC(CNC(=O)[C@H](CCCN=C(N)N)NC(=O)[C@@H](N)CC(=O)O)=C[C@@H](Cc2ccc(O)cc2)C1=O`, in the experiment listed under Oryctolagus cuniculus [2], it took 830 nM to reach a half-maximal effect (EC50). The compound further had a 50% inhibitory concentration (IC50) in experiment [1] of 2.8 nM.

For the compound `NC(N)=NCCC[C@H](NC(=O)[C@@H](N)CC(=O)O)C(=O)N[C@H]1CSSC[C@@H](C(=O)N[C@@H](Cc2c[nH]cn2)C(=O)N2CCC[C@H]2C(=O)N[C@@H](Cc2ccccc2)C(=O)O)NC(=O)[C@H](Cc2ccc(O)cc2)NC1=O` (H-DRCYCHPF-OH; disulfide 3-5), the half-maximal inhibitory concentration (IC50) in experiment [3] came out at 28 nM; in experiment [1], 2.9 nM.

Turning to `CC1(C)SSC(C)(C)[C@@H](C(=O)N[C@@H](Cc2c[nH]cn2)C(=O)N2CCC[C@H]2C(=O)N[C@@H](Cc2ccccc2)C(=O)O)NC(=O)[C@H](Cc2ccc(O)cc2)NC(=O)[C@H]1NC(=O)[C@H](CCCN=C(N)N)NC(=O)[C@@H](N)CC(=O)O` (H-DR[Pen]Y[Pen]HPF-OH; disulfide 3-5), the IC50 in experiment [3] was 3.8 nM; in experiment [1], 0.9 nM. For the same compound, in the experiment listed under Oryctolagus cuniculus [2], the concentration giving a half-maximal response (EC50) was found to be 217 nM.

`NC(N)=NCCC[C@H](NC(=O)[C@@H](N)CC(=O)O)C(=O)N[C@H]1CCSSCC[C@@H](C(=O)N[C@@H](Cc2c[nH]cn2)C(=O)N2CCC[C@H]2C(=O)N[C@@H](Cc2ccccc2)C(=O)O)NC(=O)[C@H](Cc2ccc(O)cc2)NC1=O` (H-DR[hCys]Y[hCys]HPF-OH; disulfide 3-5): the IC50 in experiment [3] was 15.4 nM; in experiment [1] it was 1.7 nM. In the experiment filed under Oryctolagus cuniculus [4], this compound showed a pD2 of 8.48.

Compound `CC[C@H](C)[C@H](NC(=O)[C@H](Cc1ccc(O)cc1)NC(=O)[C@@H](NC(=O)[C@H](CCCNC(=N)N)NC(=O)[C@@H](N)CC(=O)O)C(C)C)C(=O)N[C@@H](Cc1cnc[nH]1)C(=O)N1CCC[C@H]1C(=O)N[C@@H](Cc1ccccc1)C(=O)O` [ANGIOTENSIN II] yielded an EC50 in the experiment filed under Oryctolagus cuniculus [2] of 2.6 nM.
